# Experimental data: ChEMBL document CHEMBL1145471, “Small molecule regulators of autophagy identified by an image-based high-throughput screen” (Proc Natl Acad Sci U S A, 2007)
# Activity calls are given as the source filed them. No cut-off for these calls is given here.
# Columns and labels:
# [1] = system: H4; assay: Increase in light chain 3-GFP+ autophagosome vesicle area per cell in human H4 cells at 5.9 uM after 24 hrs by high throughput fluorescence microscopy relative to control; assay type: functional
# Summary of the method: (§1)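 H4 cells stably expressing LC3-GFP, seeded in 96-well plates and exposed to compound for 24 h; screening concentrations were 3–12 μM, with rapamycin 0.22 μM and bafilomycin A1 0.40 μM. Cells fixed in 4% paraformaldehyde and stained with 3 μg/ml DAPI. Number, size and intensity of LC3-GFP spots measured by high-throughput fluorescence microscopy and expressed as percent of DMSO-treated wells. Rapamycin was the positive control. Triplicate wells, mean ± SD; experiments repeated three times.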
# [2] = system: H4; assay: Increase in light chain 3-GFP+ autophagosome vesicle number per cell in human H4 cells at 5.9 uM after 24 hrs by high throughput fluorescence microscopy relative to control; assay type: functional
# Summary of the method: (§2)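 H4 cells stably expressing LC3-GFP were grown in DMEM with 10% FBS and 2 mM L-glutamine at 37°C, 5% CO2. They were exposed to each compound for 24 h, with DMSO as negative and rapamycin as positive control. Cells were then fixed in 4% paraformaldehyde and stained with 3 μg/ml DAPI. High-throughput fluorescence imaging scored LC3-GFP spot number, size and intensity, expressed relative to DMSO. Mean ± SD of triplicates; experiments repeated three times.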
# [3] = system: H4; assay: Increase in light chain 3-GFP+ autophagosome vesicle intensity per cell in human H4 cells at 5.9 uM after 24 hrs by high throughput fluorescence microscopy relative to control; assay type: functional; summary of the method: as §2
# [4] = system: H4; assay: Increase in FYVE-RFP+ vesicle intensity per cell in human H4 cells after 2 hrs relative to control; assay type: functional; parameters: concentration or dose not given beside the values
# Summary of the method: (§3)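 H4 cells stably expressing FYVE-RFP (H4-FYVE), grown in DMEM with 10% FBS, penicillin/streptomycin and 2 mM L-glutamine at 37°C, 5% CO2, seeded in 96-well plates and exposed to compound. Fixed in 4% paraformaldehyde, nuclei stained with 3 μg/ml DAPI, FYVE-RFP+ vesicles quantified by high-throughput fluorescence microscopy against DMSO control. Triplicate wells, mean ± SD.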
# [5] = system: H4; assay: Increase in FYVE-RFP+ vesicle intensity per cell in human H4 cells after 4 hrs relative to control; assay type: functional; parameters: concentration or dose not given beside the values; summary of the method: as §3
# [6] = system: H4; assay: Increase in FYVE-RFP+ vesicle intensity per cell in human H4 cells after 8 hrs relative to control; assay type: functional; parameters: concentration or dose not given beside the values; summary of the method: as §3
# [7] = system: H4; assay: Increase in long-lived protein degradation in human H4 cells after 1 hr relative to control; assay type: functional; parameters: concentration or dose not given beside the values
# [8] = system: H4; assay: Increase in long-lived protein degradation in human H4 cells after 2 hrs relative to control; assay type: functional; parameters: concentration or dose not given beside the values
# [9] = system: H4; assay: Increase in long-lived protein degradation in human H4 cells after 4 hrs relative to control; assay type: functional; parameters: concentration or dose not given beside the values
# [10] = system: H4; assay: Increase in long-lived protein degradation in human H4 cells after 24 hrs relative to control; assay type: functional; parameters: concentration or dose not given beside the values
# [11] = system: H4; assay: Induction of light chain 3-GFP level in human H4 cells at 5.9 uM after 24 hrs by high throughput fluorescence microscopy relative to control; assay type: functional
# Summary of the method: (§4)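 H4 cells stably expressing LC3-GFP, grown in DMEM with 10% FBS, penicillin/streptomycin and 2 mM L-glutamine at 37°C, 5% CO2. Cells were seeded in 96-well plates and exposed to library compounds at 3–12 μM for 24 h, then fixed in 4% paraformaldehyde and stained with 3 μg/ml DAPI. LC3-GFP spot number, size and intensity were measured by high-throughput fluorescence microscopy and expressed relative to DMSO. Triplicates, mean ± SD.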
# [12] = system: H4; assay: Reduction of poly(Q) level in human H4 cells expressing EGFP-Q79-HA after 24 hrs; assay type: functional, cell-based
# Summary of the method: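 H4 cells were transiently transfected with an EGFP-Q79-HA expression vector. The medium was replaced 6 h after transfection and compounds were added. Poly(Q) was detected with anti-HA antibody.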
# [13] = molecular target: Serine/threonine-protein kinase mTOR (Homo sapiens, UniProt P42345); assay: Effect on mTOR phosphorylation in human H4 cells at 3.7 uM after 4 hrs; assay type: cell-based
# Summary of the method: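 H4 cells exposed to compound for 4 h. Lysates analysed by Western blot with anti-phospho and anti-total mTOR antibodies, with actin as loading control. Rapamycin served as reference.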
# [14] = system: H4; assay: Increase in light chain 3-GFP+ autophagosome vesicle area per cell in human H4 cells at 3.7 uM after 24 hrs by high throughput fluorescence microscopy relative to control; assay type: functional; summary of the method: as §1
# [15] = system: H4; assay: Induction of light chain 3-GFP level in human H4 cells at 3.7 uM after 24 hrs by high throughput fluorescence microscopy relative to control; assay type: functional; summary of the method: as §4
# [16] = system: H4; assay: Increase in light chain 3-GFP+ autophagosome vesicle intensity per cell in human H4 cells at 3.7 uM after 24 hrs by high throughput fluorescence microscopy relative to control; assay type: functional; summary of the method: as §1
# [17] = system: H4; assay: Effect on FYVE-RFP+ vesicle intensity per cell in human H4 cells after 2 hrs relative to control; assay type: functional; parameters: concentration or dose not given beside the values; summary of the method: as §3
# [18] = system: H4; assay: Effect on FYVE-RFP+ vesicle intensity per cell in human H4 cells after 4 hrs relative to control; assay type: functional; parameters: concentration or dose not given beside the values; summary of the method: as §3
# [19] = system: H4; assay: Effect on FYVE-RFP+ vesicle intensity per cell in human H4 cells after 8 hrs relative to control; assay type: functional; parameters: concentration or dose not given beside the values; summary of the method: as §3
# [20] = system: H4; assay: Increase in ratio of light chain 3 subunit 2 to light chain 3 subunit 1 in human H4 cells at 3.7 uM after 4 hrs by Western blot; assay type: functional, cell-based
# Summary of the method: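 H4 cells were treated with each compound for 4 h, then lysed. Lysates were immunoblotted with anti-LC3 antibody, with actin as loading control. LC3II and LC3I bands were compared as an LC3II/LC3I ratio.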
# [21] = system: H4; assay: Increase in light chain 3-GFP+ autophagosome vesicle number per cell in human H4 cells at 3.7 uM after 24 hrs by high throughput fluorescence microscopy relative to control; assay type: functional; summary of the method: as §2
# [22] = system: H4; assay: Increase in light chain 3-GFP+ autophagosome vesicle area per cell in human H4 cells at 3.6 uM after 24 hrs by high throughput fluorescence microscopy relative to control; assay type: functional; summary of the method: as §1
# [23] = system: H4; assay: Increase in light chain 3-GFP+ autophagosome vesicle number per cell in human H4 cells at 3.6 uM after 24 hrs by high throughput fluorescence microscopy relative to control; assay type: functional; summary of the method: as §2
# [24] = system: H4; assay: Increase in light chain 3-GFP+ autophagosome vesicle intensity per cell in human H4 cells at 3.6 uM after 24 hrs by high throughput fluorescence microscopy relative to control; assay type: functional; summary of the method: as §1
# [25] = system: H4; assay: Decrease in FYVE-RFP+ vesicle intensity per cell in human H4 cells after 2 hrs relative to control; assay type: functional; parameters: concentration or dose not given beside the values; summary of the method: as §3
# [26] = system: H4; assay: Decrease in FYVE-RFP+ vesicle intensity per cell in human H4 cells after 4 hrs relative to control; assay type: functional; parameters: concentration or dose not given beside the values; summary of the method: as §3
# [27] = system: H4; assay: Decrease in FYVE-RFP+ vesicle intensity per cell in human H4 cells after 8 hrs relative to control; assay type: functional; parameters: concentration or dose not given beside the values; summary of the method: as §3
# [28] = system: H4; assay: Induction of light chain 3-GFP level in human H4 cells at 3.6 uM after 24 hrs by high throughput fluorescence microscopy relative to control; assay type: functional; summary of the method: as §4
# [29] = system: H4; assay: Increase in light chain 3-GFP+ autophagosome vesicle area per cell in human H4 cells at 7.0 uM after 24 hrs by high throughput fluorescence microscopy relative to control; assay type: functional; summary of the method: as §1
# [30] = system: H4; assay: Increase in light chain 3-GFP+ autophagosome vesicle intensity per cell in human H4 cells at 7.0 uM after 24 hrs by high throughput fluorescence microscopy relative to control; assay type: functional; summary of the method: as §2
# [31] = system: H4; assay: Induction of light chain 3-GFP level in human H4 cells at 7.0 uM after 24 hrs by high throughput fluorescence microscopy relative to control; assay type: functional; summary of the method: as §4
# [32] = system: H4; assay: Increase in light chain 3-GFP+ autophagosome vesicle number per cell in human H4 cells at 7.0 uM after 24 hrs by high throughput fluorescence microscopy relative to control; assay type: functional; summary of the method: as §2
# [33] = system: H4; assay: Increase in light chain 3-GFP+ autophagosome vesicle area per cell in human H4 cells at 3.4 uM after 24 hrs by high throughput fluorescence microscopy relative to control; assay type: functional
# Summary of the method: (§5)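 H4 cells stably expressing LC3-GFP, seeded in 96-well plates and exposed to compound for 24 h; fixed in 4% paraformaldehyde, nuclei stained with 3 μg/ml DAPI. Automated fluorescence microscopy scored number, size and intensity of LC3-GFP spots; values expressed relative to DMSO-treated wells, rapamycin positive control. Triplicate wells, mean ± SD; experiments repeated three times.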
# [34] = system: H4; assay: Increase in light chain 3-GFP+ autophagosome vesicle number per cell in human H4 cells at 3.4 uM after 24 hrs by high throughput fluorescence microscopy relative to control; assay type: functional; summary of the method: as §5
# [35] = system: H4; assay: Increase in light chain 3-GFP+ autophagosome vesicle intensity per cell in human H4 cells at 3.4 uM after 24 hrs by high throughput fluorescence microscopy relative to control; assay type: functional; summary of the method: as §5
# [36] = system: H4; assay: Induction of light chain 3-GFP level in human H4 cells at 3.4 uM after 24 hrs by high throughput fluorescence microscopy relative to control; assay type: functional
# Summary of the method: (§6)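 H4 cells stably expressing LC3-GFP, kept in DMEM/10% FBS at 37°C, 5% CO2, were seeded in 96-well plates and exposed to compound for 24 h. Cells were then fixed in 4% paraformaldehyde and stained with 3 μg/ml DAPI. Automated fluorescence microscopy scored the number, size and intensity of LC3-GFP spots. Values are percent of DMSO wells, in triplicate, mean ± SD. Rapamycin served as positive control.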
# [37] = system: H4; assay: Increase in light chain 3-GFP+ autophagosome vesicle area per cell in human H4 cells at 7.7 uM after 24 hrs by high throughput fluorescence microscopy relative to control; assay type: functional; summary of the method: as §5
# [38] = system: H4; assay: Increase in light chain 3-GFP+ autophagosome vesicle number per cell in human H4 cells at 7.7 uM after 24 hrs by high throughput fluorescence microscopy relative to control; assay type: functional; summary of the method: as §6
# [39] = system: H4; assay: Increase in light chain 3-GFP+ autophagosome vesicle intensity per cell in human H4 cells at 7.7 uM after 24 hrs by high throughput fluorescence microscopy relative to control; assay type: functional; summary of the method: as §5
# [40] = system: H4; assay: Induction of light chain 3-GFP level in human H4 cells at 7.7 uM after 24 hrs by high throughput fluorescence microscopy relative to control; assay type: functional; summary of the method: as §6
Compound,Activity [4] [%],Activity [5] [%],Activity [6] [%],Activity [7] [%],Activity [8] [%],Activity [9] [%],Activity [10] [%],Activity [17] [%],Activity [18] [%],Activity [19] [%],other results
CN(C)C[C@H](O)Cn1c2ccc(Br)cc2c2cc(Br)ccc21 [WISKOSTATIN],267.9,240.08,131.93,68.51,90.21,92.99,97.71,–,–,–,Activity [1]: 1226.54%; Activity [2]: 789.24%; Activity [3]: 2401.38%; Activity [11]: 96.96%
CCCCc1oc2ccccc2c1C(=O)c1cc(I)c(OCCN(CC)CC)c(I)c1 [AMIODARONE],–,–,–,101.32,122.42,110.75,116.73,92.5,89.23,83.45,Activity [12]: Dose-dependent effect; Activity [13]: inactive; Activity [14]: 236.64%; Activity [15]: 138.5%; Activity [16]: 327.25%; Activity [20]: Active; Activity [21]: 189.25%
CC[C@@]1([C@@H]2O[C@@H]([C@H]3O[C@@](O)(CO)[C@H](C)C[C@@H]3C)C[C@@H]2C)CC[C@H]([C@]2(C)CC[C@]3(C[C@H](O)[C@@H](C)[C@@H]([C@@H](C)[C@@H](OC)[C@H](C)C(=O)O)O3)O2)O1 [MONENSIN],–,–,–,107.28,123.64,109.16,107.54,–,–,–,Activity [22]: 418.31%; Activity [23]: 312.92%; Activity [24]: 639.29%; Activity [25]: 81.22%; Activity [26]: 66.44%; Activity [27]: 59.14%; Activity [28]: 92.38%
COC(=O)C1=C(C)NC(C)=C([N+](=O)[O-])C1c1ccccc1C(F)(F)F (centres undefined),–,–,–,104.43,115.5,115.35,102.15,110.18,57.79,79.7,Activity [29]: 165.46%; Activity [30]: 181.32%; Activity [31]: 134.45%; Activity [32]: 146.82%
CO[C@@H]1C[C@@H](C[C@H]2CC[C@H](C)[C@H]([C@@H](C)C(=O)O)O2)O[C@]2(O[C@](C)([C@H]3CC[C@@](C)([C@@H]4O[C@@H]([C@H]5O[C@@](O)(CO)[C@H](C)C[C@@H]5C)C[C@@H]4C)O3)C[C@H]2C)[C@@H]1C [NIGERICIN],148.43,145.4,140.54,91.75,88.14,96.9,95.98,–,–,–,Activity [33]: 551.04%; Activity [34]: 375.67%; Activity [35]: 747.88%; Activity [36]: 106.9%
CN1CCN(C2=Nc3cc(Cl)ccc3Nc3ccccc32)CC1 [CLOZAPINE],–,–,–,115.64,125.71,11.93,119.5,64.04,74.79,78.38,Activity [37]: 275.5%; Activity [38]: 216.53%; Activity [39]: 350.13%; Activity [40]: 139.18%
